Among the data in ChEMBL document CHEMBL4138113, “Novel propanamides as fatty acid amide hydrolase inhibitors” (Eur J Med Chem, 2017) are IC50 and inhibition values, retold here.

Calls of active or inactive are those of the source.

For test [1], the target named is T1, Fatty-acid amide hydrolase 1 (Homo sapiens, UniProt O00519).
T1 sequence (O00519 whole entry): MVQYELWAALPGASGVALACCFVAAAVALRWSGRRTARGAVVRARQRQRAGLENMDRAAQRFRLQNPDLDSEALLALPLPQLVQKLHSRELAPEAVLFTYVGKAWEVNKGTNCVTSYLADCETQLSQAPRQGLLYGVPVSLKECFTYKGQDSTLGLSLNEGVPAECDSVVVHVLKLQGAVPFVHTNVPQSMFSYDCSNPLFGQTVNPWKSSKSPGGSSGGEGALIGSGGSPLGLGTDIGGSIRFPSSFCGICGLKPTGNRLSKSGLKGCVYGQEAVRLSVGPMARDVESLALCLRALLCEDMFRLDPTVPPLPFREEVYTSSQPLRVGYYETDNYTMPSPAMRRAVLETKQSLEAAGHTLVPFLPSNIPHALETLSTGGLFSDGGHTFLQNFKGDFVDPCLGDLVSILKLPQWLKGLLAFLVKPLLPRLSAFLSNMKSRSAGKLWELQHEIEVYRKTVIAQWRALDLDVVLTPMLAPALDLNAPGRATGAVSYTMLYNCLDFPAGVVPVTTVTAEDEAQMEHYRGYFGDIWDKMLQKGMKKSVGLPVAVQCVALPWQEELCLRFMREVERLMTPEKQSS
Nature of the test: Inhibition of FAAH (unknown origin) expressed in human HeLa cells transfected with empty vector using [3H]AEA as substrate after 2 hrs by liquid scintillation counting analysis. The test is classed as cell-based.

Test [2] deals with T2, Fatty-acid amide hydrolase 1 (Rattus norvegicus) (UniProt P97612).
T2 sequence (whole entry): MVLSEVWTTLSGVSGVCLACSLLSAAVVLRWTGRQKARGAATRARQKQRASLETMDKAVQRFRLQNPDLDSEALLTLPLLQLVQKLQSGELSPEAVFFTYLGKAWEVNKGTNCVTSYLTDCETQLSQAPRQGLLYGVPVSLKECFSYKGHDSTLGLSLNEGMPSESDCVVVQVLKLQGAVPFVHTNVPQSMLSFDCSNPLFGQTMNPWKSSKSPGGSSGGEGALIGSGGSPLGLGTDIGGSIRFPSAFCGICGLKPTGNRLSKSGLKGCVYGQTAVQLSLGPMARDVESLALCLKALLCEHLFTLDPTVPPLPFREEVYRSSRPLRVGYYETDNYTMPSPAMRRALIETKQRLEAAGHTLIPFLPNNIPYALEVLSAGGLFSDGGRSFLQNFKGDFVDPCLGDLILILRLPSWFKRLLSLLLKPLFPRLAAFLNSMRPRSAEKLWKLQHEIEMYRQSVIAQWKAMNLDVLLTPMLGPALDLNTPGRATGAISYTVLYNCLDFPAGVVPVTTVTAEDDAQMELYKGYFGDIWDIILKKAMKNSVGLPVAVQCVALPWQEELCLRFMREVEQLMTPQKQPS
Nature of the test: Reversible inhibition of rat brain FAAH at 0.2 to 2 uM using [3H]AEA as substrate preincubated for 60 mins followed by 20 fold compound dilution and subsequent substrate addition by liquid scintillation counting analysis. An outline of the steps: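 Rat brain homogenate at 20-fold normal strength was preincubated with vehicle or compound for 60 min, then diluted 20-fold and assayed with [3H]AEA for 10 min at 37 °C. In parallel, compound was added to vehicle-preincubated aliquots at the post-dilution free concentrations and at the undiluted final concentrations. Tritium was counted after charcoal separation.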

The target of test [3] is T3, Fatty-acid amide hydrolase 1 (Mus musculus) (UniProt O08914).
T3 sequence (whole entry): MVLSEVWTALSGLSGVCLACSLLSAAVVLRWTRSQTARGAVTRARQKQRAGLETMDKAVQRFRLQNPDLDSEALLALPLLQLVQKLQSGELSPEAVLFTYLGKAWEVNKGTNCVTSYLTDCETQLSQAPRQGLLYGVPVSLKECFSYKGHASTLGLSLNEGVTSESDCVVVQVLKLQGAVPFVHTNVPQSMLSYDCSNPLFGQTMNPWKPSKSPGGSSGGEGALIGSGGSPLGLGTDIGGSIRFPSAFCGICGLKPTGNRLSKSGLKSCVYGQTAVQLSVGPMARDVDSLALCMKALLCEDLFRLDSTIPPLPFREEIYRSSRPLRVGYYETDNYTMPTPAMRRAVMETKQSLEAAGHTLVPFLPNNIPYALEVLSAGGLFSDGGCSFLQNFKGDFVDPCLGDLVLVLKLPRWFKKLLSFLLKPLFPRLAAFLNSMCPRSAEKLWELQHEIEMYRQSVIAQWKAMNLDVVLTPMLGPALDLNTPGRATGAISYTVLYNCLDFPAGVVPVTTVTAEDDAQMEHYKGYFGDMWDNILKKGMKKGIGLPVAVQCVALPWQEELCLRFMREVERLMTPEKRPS
Put plainly: Inhibition of B6CBAF1/J mouse brain FAAH using [3H]AEA as substrate after 10 mins in presence of N-(3-Chloropyridin-2-yl)-2-(4-((2-(trifluoromethyl)pyridin-4-yl)amino)phenyl)propanamide by Dixon plot analysis. An outline of the steps:
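Kinetic study in brain homogenate from male B6CBAF1/J mice (0.3 µg protein per assay). [3H]AEA hydrolysis ran for 10 min at 37 °C in Tris-EDTA buffer, pH 7.4, with the AEA:fatty acid-free BSA ratio held at 1:~4.5. Products were separated on charcoal and counted by scintillation. Competitive, mixed-type and non-competitive fits were compared by Akaike's criterion.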

The target in test [4] is T4, Prostaglandin G/H synthase 1 (Ovis aries) (UniProt P05979).
T4 sequence (whole entry): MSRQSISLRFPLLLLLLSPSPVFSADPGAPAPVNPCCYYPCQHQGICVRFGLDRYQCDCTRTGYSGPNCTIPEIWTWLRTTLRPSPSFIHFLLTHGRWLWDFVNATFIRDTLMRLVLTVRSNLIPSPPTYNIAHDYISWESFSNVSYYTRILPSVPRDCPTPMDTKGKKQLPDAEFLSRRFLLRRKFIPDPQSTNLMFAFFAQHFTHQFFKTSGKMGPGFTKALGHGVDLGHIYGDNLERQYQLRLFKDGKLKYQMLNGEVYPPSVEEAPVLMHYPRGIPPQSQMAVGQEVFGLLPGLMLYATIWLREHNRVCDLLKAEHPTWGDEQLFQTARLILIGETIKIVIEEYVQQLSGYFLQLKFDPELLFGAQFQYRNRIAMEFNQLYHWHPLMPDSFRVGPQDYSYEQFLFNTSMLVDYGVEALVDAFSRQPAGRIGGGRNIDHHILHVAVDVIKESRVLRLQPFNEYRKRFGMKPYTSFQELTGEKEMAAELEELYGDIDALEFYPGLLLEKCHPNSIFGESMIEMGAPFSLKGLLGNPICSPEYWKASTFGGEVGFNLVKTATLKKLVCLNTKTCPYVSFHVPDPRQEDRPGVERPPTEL
Nature of the test: Inhibition of recombinant ovine COX1 at 100 uM using arachidonic acid as substrate after 5 mins. An outline of the steps: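 Oxygen-electrode assay at room temperature in 0.1 M Tris-HCl, pH 7.4, with 1 µM haematin, 2 mM phenol, 5 mM EDTA and 10 µM (final) arachidonic acid or 2-AG. Compound in EtOH was added and a 5 min baseline recorded. The reaction was started with ovine COX-1 or human recombinant COX-2 (200 U), and oxygen consumption was read in 10 s blocks. Means ± SEM, n = 3-4.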

Broadly, the IC50 is the concentration at which inhibition is half-maximal. In test [1], `Cc1cccnc1NC(=O)C(C)c1ccc(Nc2ccnc(C(F)(F)F)c2)cc1` (centres undefined) registered an IC50 of 2500 nM. Further, the inhibition entry in test [2] and in test [3] was “Active” in each case.
For the compound `CC(C(=O)Nc1ncccc1Cl)c1ccc(Nc2ccnc(C(F)(F)F)c2)cc1` (centres undefined), in test [4], the inhibition result is “Active”.
